Measurements reported in ChEMBL document CHEMBL1671780, “Analogues of σ receptor ligand 1-cyclohexyl-4-[3-(5-methoxy-1,2,3,4-tetrahydronaphthalen-1-yl)propyl]piperazine (PB28) with added polar functionality and reduced lipophilicity for potential use as positron emission tomography radiotracers” (J Med Chem, 2011).

What was measured:
[1] = molecular target: Sigma non-opioid intracellular receptor 1 (Cavia porcellus) (UniProt Q60492); test: Displacement of [3H]-(+)-pentazocine from sigma 1 receptor in Dunkin guinea pig brain membrane without cerebellum at 10^-12M; format: cell membranes
Outline: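 σ1 binding with (+)-[3H]-pentazocine on guinea pig brain membranes lacking cerebellum; percent inhibition of specific binding recorded at a single 10-12 M test concentration. Means of ≥3 separate experiments.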

[2] = Octanol-aqueous phases partition coefficient, log D of the compound at pH 7.4; format: physicochemical; conditions: octanol/aqueous phase
[3] = Lipophilicity, log P of the compound; format: physicochemical; conditions: octanol/water
[4] = Inhibition of P-gp in MDCK-MDR1 cells by calcein-AM assay; format: cell-based, Canis lupus familiaris
Outline: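 MDCK-MDR1 cells overexpressing P-gp, grown in high-glucose DMEM with 10% FBS, were seeded at 50 000 cells/well and left overnight to reach confluence. Compound preincubated 30 min at 37 °C, then calcein-AM (2.5 μM final) added for a further 30 min. Cells washed with ice-cold PBS and fluorescence read at ex 485/em 535 nm relative to untreated cells. EC50 fitted from % fluorescence increase versus log dose.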

[5] = Displacement of [3H]DTG from sigma 2 receptor in Wistar Hannover rat liver membrane in presence of (+)-pentazocine; format: cell membranes
SK-N-SH [6] = test: Antiproliferative activity against human SK-N-SH cells after 48 hts by MTT assay; format: functional, cell-based
Outline: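 SK-N-SH neuroblastoma cells grown in RPMI 1640 with 10% FBS, glutamine, pyruvate and nonessential amino acids at 37 °C, 5% CO2. Seeded at 30 000 cells/well, then exposed next day to drug (0.1 μM-100 μM; solvent controls included). MTT 0.5 mg/mL added for 3 h at 37 °C after 48 h exposure, formazan dissolved in DMSO, absorbance read at 570 and 630 nm. EC50 from nonlinear curve fitting; means of ≥2 experiments.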

[7] = molecular target: Sigma non-opioid intracellular receptor 1 (Cavia porcellus, UniProt Q60492); test: Displacement of [3H]-(+)-pentazocine from sigma 1 receptor in Dunkin guinea pig brain membrane without cerebellum; format: cell membranes
SK-N-SH [8] = test: Antiproliferative activity against human SK-N-SH cells at 100 uM after 48 hts by MTT assay; format: functional

Chain of Sigma non-opioid intracellular receptor 1 (Q60492 whole entry): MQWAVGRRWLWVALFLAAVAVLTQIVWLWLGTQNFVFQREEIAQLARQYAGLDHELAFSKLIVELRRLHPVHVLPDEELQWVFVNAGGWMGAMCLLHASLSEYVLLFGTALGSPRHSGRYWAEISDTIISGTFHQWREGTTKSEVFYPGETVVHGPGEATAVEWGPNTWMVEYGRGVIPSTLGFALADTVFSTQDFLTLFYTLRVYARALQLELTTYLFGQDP
Chain of Sigma non-opioid intracellular receptor 1 (Cavia porcellus) (Q60492 whole entry): as above

Row | SMILES | inhibition [1] [%] | logD [2] | logP [3] | EC50 [4] [µM] | Ki [5] [µM] | EC50 (SK-N-SH [6]) [µM] | Ki [7] [µM] | inhibition at 100 µM (SK-N-SH [8]) [%]
1 | COc1cccc2c(OCCN3CCN(C4CCCCC4)CC3)cccc12 | 65 | 2.88 | 3.94 | 3.4 | 0.0024 | 41.6 |  | 
2 | COc1cccc2c1CCC[C@H]2OCCN1CCN(C2CCCCC2)CC1 |  |  |  | 5.3 | 0.0111 |  | 0.00217 | 91
3 | COc1cccc2c1CCC[C@H]2NC(=O)CN1CCN(C2CCCCC2)CC1 |  |  |  | 6.6 | 0.0101 |  | 0.0204 | 100
4 | COc1cccc2c1CCCC2OCCN1CCN(C2CCCCC2)CC1 (racemic) |  |  |  | 2.4 | 0.00903 |  | 0.0039 | 72
5 | COc1cccc2c(NCCN3CCN(C4CCCCC4)CC3)cccc12 |  | 2.88 | 4.08 | 3.6 | 0.0185 | 44 | 0.00544 | 
6 | COc1cccc2c1CCC[C@H]2CCCN1CCN(C2CCCCC2)CC1 |  |  |  | 3.8 | 0.00118 | 9.37 |  | 
7 | COc1cccc2c1CCC[C@@H]2OCCN1CCN(C2CCCCC2)CC1 |  |  |  | 1.7 | 0.00471 |  | 0.00324 | 93
8 | COc1cccc2c1CCC[C@@H]2NC(=O)CN1CCN(C2CCCCC2)CC1 |  |  |  | 8.1 | 0.00592 |  | 0.0946 | 100
9 | COc1cccc2c1CCC[C@@H]2NCCN1CCN(C2CCCCC2)CC1 |  |  |  | 3.2 | 0.00852 |  | 0.0233 | 33
10 | COc1cccc2c1CCCC2NC(=O)CN1CCN(C2CCCCC2)CC1 (racemic) |  | 2.38 | 3.69 | 8.8 | 0.0133 |  | 0.0126 | 68
11 | COc1cccc2c(NC(=O)CN3CCN(C4CCCCC4)CC3)cccc12 |  | 2.18 | 3.44 | 9.1 | 0.0232 |  | 0.0426 | 75
12 | COc1cccc2c1CCC[C@H]2NCCN1CCN(C2CCCCC2)CC1 |  |  |  | 9.8 | 0.0144 |  | 0.0136 | 31
13 | COc1cccc2c1CCC[C@@H]2CCCN1CCN(C2CCCCC2)CC1 |  |  |  | 4.4 | 0.00049 | 9.07 |  | 
14 | COc1cccc2c1CCCC2NCCN1CCN(C2CCCCC2)CC1 (racemic) |  | 0.89 | 3.05 | 10 | 0.00849 |  | 0.0239 | 48
15 | COc1cccc2c1CCCC2CCCN1CCN(C2CCCCC2)CC1 (racemic) |  | 3.99 | 5.08 | 3 | 0.00068 | 9.04 |  | 
16 | COc1cccc2c1OCCC2CCCN1CCN(C2CCCCC2)CC1 (racemic) |  |  |  | 5.2 | 0.00972 |  | 0.0125 | 100
17 | COc1cccc2c1CCCC2N(C)CCN1CCN(C2CCCCC2)CC1 (racemic) |  | 1.83 | 4.83 | 8.8 | 0.0153 |  | 0.00417 | 82
